SR-BI uptake up: enhances SR-BI lipid uptake from DiI-HDL | hit rate 0.096% among 320,000 | CHO ldlA[mSR-BI] cells, DiI-HDL uptake fluorescence, 3 h; 100 = double the neutral-control signal | activation, % at 12.5 µM | AID 504775;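 active = mean replicate activation of at least 60% and every replicate at or above 60%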
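Test system: SR-BI-overexpressing, LDLR-lacking CHO cells; Medium: Ham's F12 with 0.5% BSA, HEPES 25 mM, pH 7.4; Schedule: 3 h, 37 °C; Technique: bottom-read fluorescence, 550/595 nm.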
SR-BI HDL uptake: mouse SR-BI HDL lipid transfer inhibition | Q61009 | ldlA[mSR-BI] CHO cells, DiI-HDL uptake fluorescence, 3 h | inhibition, % at 12.5 µM | hit rate 0.96% among 320,000;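 active = mean replicate inhibition of at least 70% and a set share of replicates each scoring 70 or more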
Target sequence (Q61009 whole entry, looked up): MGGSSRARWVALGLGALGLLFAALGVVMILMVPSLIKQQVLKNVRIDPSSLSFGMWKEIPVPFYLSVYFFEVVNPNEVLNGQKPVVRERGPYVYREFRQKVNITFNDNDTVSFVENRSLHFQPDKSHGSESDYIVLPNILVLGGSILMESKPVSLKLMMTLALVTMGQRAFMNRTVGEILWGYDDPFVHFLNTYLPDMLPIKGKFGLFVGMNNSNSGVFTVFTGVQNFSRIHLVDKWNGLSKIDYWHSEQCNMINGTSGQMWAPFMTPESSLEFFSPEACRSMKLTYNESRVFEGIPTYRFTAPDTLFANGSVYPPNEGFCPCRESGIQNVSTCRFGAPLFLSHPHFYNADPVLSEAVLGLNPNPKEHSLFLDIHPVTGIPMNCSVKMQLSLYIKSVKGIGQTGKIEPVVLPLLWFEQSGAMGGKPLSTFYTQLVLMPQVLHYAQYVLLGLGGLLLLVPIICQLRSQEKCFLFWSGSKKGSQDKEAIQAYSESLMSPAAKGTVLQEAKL
HIF activator: HIF pathway transcriptional activation; activation, % at 7.5 µM (by protocol); AID 1910; hit rate 0.32% among 300,000; U2OS HRE-luciferase reporter, luminescence; normalized: DMSO 0%, desferrioxamine 100%;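 active = mean activation of at least 10% of the iron chelator positive control signal, with at least half of replicates also reaching 10%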
FXN GAA850 act: activators of GAA850 frataxin (FXN) promoter | HEK293 lucGAA850 FXN promoter luciferase reporter, 24 h; percent of 10 µM SAHA response | hit rate 0.56% among 360,000 | AID 540364 | activation, % at 6 µM;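 active = activation above the average of all compounds screened plus 3 SD, cutoff fixed separately per campaign, cut at about 7.5% in these data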
ABCB6 inh MLPCN: blocks the human ABCB6 transporter | fluorescence ratio to DMSO, % at 10 µM | hit rate 0.19% among 360,000 | K562-ABCB6 porphyrin accumulation, flow cytometry, 1 h; active compounds read low | AID 602162 | Q9NP58;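 active = fluorescence ratio to DMSO below 75%, the collection mean minus 3 SD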;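 note: signal is porphyrin accumulated inside mitochondria; lower ratio means ABCB6 inhibition with less porphyrin fluorescence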
AHR activator: activates the human aryl hydrocarbon receptor | P35869 | AHR-responsive luciferase reporter cells, luminescence | activation, % at 5 µM | hit rate 2.5% among 320,000 | AID 2796; in the data active = activation above about 47%
A number is an active result; . = inactive; / = no result given. An excerpt weighted towards active compounds, which were near 3.9% of everything screened.

SMILES	SR-BI uptake up	SR-BI HDL uptake	HIF activator	FXN GAA850 act	ABCB6 inh MLPCN	AHR activator
Cc1ccc(-c2csc(=Nc3cccnc3)n2CCCN2CCCC2=O)cc1C	74	.	.	.	.	.
Cc1ccc(Nc2nnc(SCC(=O)c3ccc(Br)s3)s2)c(C)c1	.	.	.	.	.	60
O=C(COC(=O)c1cccc(S(=O)(=O)NCc2ccccc2)c1)c1ccc2c(c1)OCCO2	.	.	.	.	.	.
CC1(C(=O)NCc2ccc(C(F)(F)F)cc2)CCN1Cc1cc2ccccc2o1 (configuration not stated)	/	/	/	.	.	/
CCC/C(=N\NC(=O)C1CC1)c1ccccc1	/	/	.	.	.	.
Fc1ccc(NC(=S)N2CCc3ccccc32)cc1	.	.	.	.	.	/
COC(=O)c1ccc(C(=O)Nc2nc3cc(N)c(C)cc3s2)cc1	.	80.9	.	.	.	.
CC(=O)Nc1ccc(-c2csc(Nc3cc(C)ccn3)n2)cc1	.	.	.	.	.	.
Cc1cccc(NC(=O)c2ccc3ccccc3n2)c1C	.	.	.	.	.	58
S=C(NC1CCCCC1)N1CCC(C2C=NC=N2)CC1 (configuration not stated)	/	/	/	.	.	/
O=C(CNc1cccc(C(F)(F)F)c1)N/N=C/c1cccc(Br)c1	.	.	.	.	.	101
CCOc1ccc(NC(=O)c2cc3c(C)nc4ccccc4c3o2)cc1	.	98.6	.	.	.	.
c1ccc2sc(Nc3nc4cc5c(cc4s3)OCO5)nc2c1	.	.	.	.	.	137
COc1cccc(-c2nc(CS(=O)(=O)CC(=O)N3CCN(c4ccccn4)CC3)c(C)o2)c1	.	.	.	.	.	57
COc1ccc(C(=O)Nc2cc(C(=O)c3ccccc3)c(C)oc2=O)cc1	.	.	.	12	.	.
N#C/C(=N\Nc1ccc(Cl)cc1)C(N)=S	.	.	.	.	.	59
Fc1ccc(OCc2nc(-c3ccc(Br)o3)no2)c(F)c1	.	.	.	.	.	.
Cc1cc(C)n(CCN(C)Cc2cn[nH]c2-c2ccc(F)cc2F)n1	.	.	.	.	.	.
COc1ccc(C(=O)Nc2nc3ccc(OC)cc3s2)cc1	.	.	.	.	.	/
COc1ccc(S(=O)(=O)Nc2ccc(O)c3ccccc23)cc1	.	.	.	.	.	61
COc1ccc(Nc2ncnc3ccc(C)cc23)cc1	.	.	.	.	.	55
CCn1ncc(Br)c1C(=O)Nc1ccc(C(C)C)cc1	.	.	.	.	.	77
O=C(CSc1nc2ccccc2[nH]1)NCc1ccc2c(c1)OCO2	.	.	/	.	.	55
COc1cc(/C=N/NC(=S)Nc2cccc(S(=O)(=O)N(C)C)c2)ccc1O	.	71.2	.	.	.	.
COc1ccc(CCC(=O)Nc2cc([N+](=O)[O-])ccc2OC)cc1	.	74.1	.	.	.	.
SMILES	SR-BI uptake up	SR-BI HDL uptake	HIF activator	FXN GAA850 act	ABCB6 inh MLPCN	AHR activator
Cc1occc1C(=O)N/N=C/C1=C(N2CCOCC2)C(=C\c2ccc(Cl)cc2Cl)/CC1	.	77	.	.	.	.
COc1cc(C(=O)Nc2nnc(C3CC3)s2)ccc1OCc1c(C)noc1C	.	88	.	.	.	.
O=c1oc2ccccc2c(Nc2ccc3ccccc3c2)c1[N+](=O)[O-]	.	.	.	.	.	65
COc1ccccc1C(=O)NCCCNC(=O)c1ccccn1	.	.	.	.	.	.
COc1ccc(-c2csc(NC(=O)CN3C(=O)C4CC=CCC4C3=O)n2)cc1 (configuration not stated)	.	.	/	.	.	.
CCc1cccc(NC(=O)c2ccc(Cn3nc(C)cc3C)o2)c1	.	.	.	.	.	.
Cc1nc(C2CC(=O)OC23CCCCC3)cs1 (configuration not stated)	.	.	.	.	.	.
COc1cc(NC(=O)C/C(C)=N/NC(=O)c2cccs2)c(OC)cc1Cl	.	.	.	.	.	63.9
O=C(Nc1cccc([N+](=O)[O-])c1)c1cnccn1	.	.	.	.	.	.
c1cncc(-c2csc(-c3cccnc3)n2)c1	.	.	.	.	.	.
Cc1c(C)n(CC(O)CN2CCOCC2)c2ccccc12 (configuration not stated)	.	.	.	.	.	.
Cc1nc(-c2ccccc2)sc1-c1ccnn1C	.	.	.	.	.	.
COc1cc(NCCC(=O)c2cccs2)c(OC)cc1Cl	.	.	.	.	.	51.1
CCCC(=O)Nc1nc2ccc(NC(=O)c3ccccc3F)cc2s1	.	.	.	.	.	62
COc1ccccc1C(=O)Nc1ccc(Cc2ccncc2)cc1	.	.	/	.	.	.
CN1CCN(S(=O)(=O)c2ccc(NC(=O)COc3ccccc3)cc2)CC1	.	.	.	.	.	.
CCOC(=O)c1c(NC(=O)CN2CCN(C(=O)c3ccco3)CC2)sc(C)c1C	.	.	.	.	.	.
CC(=O)Nc1csc2ccccc12	.	.	.	.	.	.
CCCC(=O)c1cc2c(cc1NC(=O)c1cccs1)OCCO2	.	.	.	.	.	.
CCCC1S/C(=N/N=C/c2ccco2)NC1=O (configuration not stated)	.	.	.	.	.	.
COC(=O)c1c(NC(=O)CSc2nnc(-c3cccnc3)n2Cc2ccco2)sc(C)c1C	/	/	.	.	.	.
COc1ccc(S(=O)(=O)N(CC(=O)NCCSc2ccccn2)c2ccccc2)cc1	.	.	.	.	.	.
COc1ccc(C(=O)N/N=C/c2c[nH]c3ccccc23)cc1	.	.	.	.	.	55.8
CC(Sc1nc(N)cc(=O)[nH]1)C(=O)N1CCOCC1 (configuration not stated)	.	.	/	.	.	/
CCOc1ncccc1C(=O)NNC(=O)CSc1ccc(Cl)cc1	.	.	/	.	.	.
CNS(=O)(=O)c1ccc(N2CCCC2)c([N+](=O)[O-])c1	/	/	.	.	.	.
COc1ccc(N2C(=O)[C@@H]3[C@H](C2=O)[C@H]2c4ccccc4C=CN2[C@@H]3C(C)=O)cc1	.	.	/	.	.	51
Nc1nc2nccc(-c3ccccn3)n2n1	.	.	.	.	.	.
COc1ccc(NC(=O)c2oc3ccccc3c2CSC)cc1S(=O)(=O)N1CCOCC1	.	.	/	.	.	.
C=CCN(CC=C)Cc1c(C)[nH]c2c(C)c(C)ccc2c1=O	.	.	.	.	.	.

Screening results as filed in PubChem BioAssay.
